Here are results for two substances from article PMC7004075 (Clinical Pharmacology in Drug Development, 2019).

The test system of data set [1] is endogenous glucose production, nonhepatic glucose uptake. The note with it: peripheral administration at 1.8 pmol/kg/min, preclinical; cited from earlier work.
Data set [2] has as its system patients with T2DM. The experiment in a line: Safety and tolerability. In kind it is in vivo, human. The note with it: for overall safety and tolerability: patients with T2DM, different dosing conditions.
The nature of data set [3]: Plasma insulin tregopil pharmacokinetics, Cohort 2. In kind it is in vivo, human. Conditions: for plasma insulin tregopil Cmax, mean ± SD / plasma insulin tregopil AUC0-180min, mean ± SD: 30 mg oral.
For data set [4], the system named is plasma glucose in patients with T2DM. The experiment in a line: Plasma glucose pharmacodynamics, Cohort 2. In kind it is in vivo, human. Summed up:
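Dosing was before each of 2 ADA meals set 4, 5 or 6 h apart and eaten within 30 min. Blood was taken predose and 10–180 min postdose. Baseline-adjusted glucose AUC0‑180min and Cmin were analysed by a mixed-effects model (sequence, period, treatment; patient-within-sequence random).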

Data set [5] has the same test system. The experiment in a line: Plasma glucose pharmacodynamics, Cohort 1. It is filed as in vivo, human.
Where [6] appears, read: Cohort 2, 5-hour between-meal interval, afternoon dose.
Where [7] appears, read: Cohort 2, 5-hour between-meal interval, morning dose.

On to “human insulin: human insulin infused into portal vein or peripherally in preclinical studies”, for which the “increase in plasma insulin levels in the peripheral artery” value in data set [1] is 2 fold.
For “insulin tregopil: PEGylated recombinant human insulin with a single methoxy-triethylene-glycol-propionyl unit on the Lys-β29-amino group; oral tablets”, the events of hypoglycemia in data set [2] (Cohort 1) is listed as 4 events; in data set [2] (Cohort 1, 30 minute premeal dosing time group) it was 3 events; in data set [2] (Cohort 2, all in the afternoon), 5 events; in data set [2] (all cohorts), 43 events. Besides, in data set [2] (all cohorts), the “hypoglycemic events mild in severity” value is on record as 83.7%. For the same substance, the “patient discontinuations from the study due to AEs” value in data set [2] (all cohorts) is given as “no patient discontinuations”. In data set [2] (generally), the “duration of hypoglycemic symptoms” value is listed as “approximately 30 minutes”. In addition, the “overall safety and tolerability” value is “safe and well tolerated” in data set [2]; “well tolerated” in data set [2] (listed as Insulin tregopil). Also, the “intersubject variability of plasma insulin tregopil AUC0-180mins” value in data set [3] (Cohort 2) stood at 144.0%. Besides, the “intersubject variability of plasma insulin tregopil Cmax” value in data set [3] (Cohort 2) turned out to be 124.7%. In addition, the “intrasubject variability of plasma insulin tregopil Cmax” value in data set [3] (Cohort 2) is reported as 64.7%. Moreover, the “plasma insulin tregopil Cmax, mean ± SD” value was found to be 6760 ± 7680 µg/mL in data set [3] (Cohort 2, 4-hour between-meal interval, afternoon dose); 11330 ± 9870 µg/mL in data set [3] (Cohort 2, 4-hour between-meal interval, morning dose); 7139 ± 5691 µg/mL in data set [3] (setting [6]); 10140 ± 5310 µg/mL in data set [3] (setting [7]); 11320 ± 8730 µg/mL in data set [3] (Cohort 2, 6-hour between-meal interval, morning dose (first value)). Moreover, the “plasma insulin tregopil AUC0-180min, mean ± SD” value in data set [3] (setting [6]) stood at 209.27 ± 186.61 mg·min/mL; in data set [3] (setting [7]), 320.60 ± 196.340 mg·min/mL. In addition, the “intrasubject variability for the baseline-adjusted PD response Cmin” value in data set [4] (Cohort 2, insulin tregopil groups (placebo 9.16%)) came out at 11.61%. The “intrasubject variability for the baseline-adjusted PD response AUC0-180mins” value in data set [4] (Cohort 2, insulin tregopil groups (placebo 9.17%)) worked out at 8.41%. The “2-hour postprandial glucose (PPG), higher than the premeal levels” value is on record as 36% in data set [5] (Cohort 1, 10 minute premeal group (placebo 55%)); 55% in data set [5] (Cohort 1, 20 minute premeal group (placebo 55%)); 77% in data set [5] (Cohort 1, 30 minute premeal group (placebo 55%)). For the same substance, the “duration of glucose-lowering action” value in data set [5] (oral, patients with T2DM) is “approximately 2 hours”.
